According to paper PMC9464755 (Advances in Therapy, 2022):
Values after ≈ are worked out from the molar mass of the structure shown. Like-named read-outs stand apart in the source and are kept apart here.

How the values were obtained:
[1] = cited from earlier work
[2] = cited from earlier work; remark: listed apart in the source
[3] = once-daily administration; cited from earlier work
[4] = Steady-state pharmacokinetics of lazertinib with; format: in vivo, human; conditions: for CD15, arithmetic mean: 240 mg once daily; for DNAUCss, arithmetic mean / DNCmax,ss, arithmetic mean / DNCD15, arithmetic mean: 40–320 mg once daily; for DNAUCss, arithmetic mean / DNCmax,ss, arithmetic mean: steady state
In short: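 NSCLC patients dosed once daily, fasting, in 21-day cycles. AUCss and Cmax,ss came from non-compartmental analysis using actual sampling times over the dosing interval after the 22nd dose (cycle 2 day 1). CD15 is the trough before the 15th dose. Groups were compared using dose-normalized values within the dose-proportional range, plus raw values at 240 mg. Analysis was ANOVA on log-transformed values with group as fixed effect; geometric mean ratios with 90% CI.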

[5] = tested on: cytochrome P450 (CYP) 3A4; conditions: in vitro study; cited from earlier work
[6] = cited from earlier work; remark: listed apart in the source
[7] = healthy subjects; cited from earlier work
[8] = co-administered with omeprazole or ranitidine
[9] = co-administered with ranitidine (an H2RA)

In the case of `O=C(c1ccc(F)c(F)c1Nc1ccc(I)cc1F)N1CC(O)([C@@H]2CCCCN2)C1` [cobimetinib], the Fold less solubility ([1]; pH 6.4 compared to pH 1.9) is given as 100 fold and the “Effect of rabeprazole on exposure” value ([2]; fed and fasted conditions) is given as “did not result in a statistically significant effect”.
For `C[C@@H](Oc1cc(-c2cnn(C3CCNCC3)c2)cnc1N)c1c(Cl)ccc(F)c1Cl` [crizotinib], the Solubility ([1]; pH 1.6) is listed as over 10000 µg/mL, the Solubility ([1]; pH 7.7) is listed as 100 µg/mL (≈ 0.222 mM) and the “Effect of esomeprazole on pharmacokinetics” value [2] is listed as “no clinically significant effect”.
In the case of `C#Cc1cccc(Nc2ncnc3cc(OCCOC)c(OCCOC)cc23)c1` [erlotinib], the “AUC decreased by” value [2, 8] is listed as 30–45% and the “Cmax decreased by” value [2, 8] is listed as 50–60%.
For `COc1cc2ncnc(Nc3ccc(F)c(Cl)c3)c2cc1OCCCN1CCOCC1` [gefitinib], the “AUC decreased to” value [2, 9] is listed as 45% and the “Cmax decreased to” value [2, 9] is listed as 70%.
In the case of `C=CC(=O)Nc1cc(Nc2nccc(-n3cc(CN(C)C)c(-c4ccccc4)n3)n2)c(OC)cc1N1CCOCC1` [lazertinib, Lazertinib], the “Time to reach steady state” value [3] is listed as at most 15 days, the “Reduction of exposure by ARAs at the steady state” value ([4]; ARA group versus non-ARA group) is listed as “approximately 10%” and the “Effect of co-administered ARAs on the steady state pharmacokinetics” value ([4]; ARA group versus non-ARA group, all p values > 0.05) is listed as “did not significantly affect”. For the same molecule, the “CD15, arithmetic mean” value ([4]; ARA group, trough day 15 of cycle 1, n=10) was 159.01 (62.4%) ng/mL, the “DNAUCss, arithmetic mean” value ([4]; ARA group, n=19) was 25.51 (59.9%) h·ng/mL/mg and the “DNCmax,ss, arithmetic mean” value ([4]; ARA group, n=19) was 1.97 (50.1%) ng/mL/mg. For the same molecule, the “DNCD15, arithmetic mean” value ([4]; ARA group, trough day 15 of cycle 1, n=23) was 0.66 (62.1%) ng/mL/mg, the “CD15, arithmetic mean” value ([4]; Non-ARA group, trough day 15 of cycle 1, n=115) was 175.70 (59.4%) ng/mL and the “DNAUCss, arithmetic mean” value ([4]; Non-ARA group, n=105) was 27.61 (42.9%) h·ng/mL/mg. The “DNCmax,ss, arithmetic mean” value ([4]; Non-ARA group, n=105) was 2.14 (44.3%) ng/mL/mg, the “DNCD15, arithmetic mean” value ([4]; Non-ARA group, trough day 15 of cycle 1, n=203) was 0.72 (63.4%) ng/mL/mg and the Metabolizing enzyme [5] was “predominantly metabolized by cytochrome P450 (CYP) 3A4”. The “Solubility in aqueous media” value ([6]; between pH 5.0 and 6.0) was “solubility decreasing”, the “Solubility in aqueous media” value ([6]; pH 1.2–4.0) was “soluble” and the “Solubility in aqueous media” value ([6]; pH 7.0–8.0) was “practically insoluble”. The “Effect of a high-fat meal on the pharmacokinetics” value [7] was “did not significantly affect”.
For `COC(=O)c1ccc2c(c1)NC(=O)/C2=C(\Nc1ccc(N(C)C(=O)CN2CCN(C)CC2)cc1)c1ccccc1` [nintedanib], the pH-dependent solubility profile [1] is listed as “increased solubility at acidic pH < 3” and the “Effect of PPI or H2RA on exposure” value [2] is listed as “neither PPI nor H2RA affected”.
For `Cc1ccc(C(=O)Nc2ccc(CN3CCN(C)CC3)c(C(F)(F)F)c2)cc1C#Cc1cnc2cccnn12` [ponatinib], the “Effect of lansoprazole on exposure” value [2] is given as “did not have a clinically significant effect”.
